Source: paper PMC12530853 (RSC Advances, 2025)
Converted amounts (≈) assume the structure as drawn. “Also recorded” adds a separate entry of the source.

Assays:
[1] = test system: CYP24A1 mRNA in HEK293T cells; test: CYP24A1 mRNA levels by quantitative PCR; format: cell-based
[2] = test system: C. albicans ATCC 10231; test: Minimum inhibitory concentration; format: cell-based; details: Candida albicans, ATCC10231, read-out: Minimum inhibitory concentration (MIC) C. albicans ATCC 10231
Outline: (§1)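 Exponential-phase yeast were washed three times in PBS and suspended at 1 × 10^3 CFU/mL in RPMI 1640. Test compound and fluconazole comparator were twofold serially diluted in microplates, each concentration in triplicate wells. Growth was read as OD600, from which the MIC was determined.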

[3] = test system: C. albicans ATCC 14053; test: Minimum inhibitory concentration; format: cell-based; details: Candida albicans, ATCC14053, read-out: Minimum inhibitory concentration (MIC) C. albicans ATCC 14053
Outline: as §1

[4] = test system: C. albicans ATCC 90028; test: Activity against additional fungal strains; format: cell-based; details: Table 2; no quantity or unit printed
Outline: (§2)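 Fungi in exponential phase were washed three times in PBS and resuspended at 1 × 10^3 CFU mL−1 in RPMI 1640. Test compound and fluconazole were serially diluted twofold in 96-well plates, in triplicate wells per concentration. MIC was derived from OD600 readings.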

[5] = test system: C. albicans ATCC 24433; test: Activity against additional fungal strains; format: cell-based; details: Table 2; no quantity or unit printed
Outline: as §2

[6] = test system: F. solani 52628; test: Activity against additional fungal strains; format: cell-based; details: Table 2; no quantity or unit printed
Outline: as §2

[7] = test system: F. solani 46492; test: Activity against additional fungal strains; format: cell-based; details: Table 2; no quantity or unit printed
Outline: as §2

[8] = test system: A. brasiliensis TCC 16404; test: Activity against additional fungal strains; format: cell-based; details: Table 2; no quantity or unit printed
Outline: as §2

[9] = test system: FO MYA 3461; test: Activity against additional fungal strains; format: cell-based; details: Table 2; no quantity or unit printed
Outline: as §2

[10] = test system: various bacteria and fungi; test: Broad-spectrum antibacterial and antifungal MIC; format: cell-based; details: read-out: MIC (broad-spectrum antibacterial and antifungal activity)
[11] = test system: C. albicans ATCC 10231; test: Time–kill kinetics; format: cell-based; details: 8 × MIC, after 8 h
Outline: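 C. albicans in exponential phase was diluted to 1.5 × 10^6 cells per mL in RPMI 1640, in 5 mL tubes. Drug was added and tubes were shaken at 200 rpm and 30 °C. 100 μL aliquots went to microtiter wells, were incubated at 37 °C, and OD600 was read to estimate cell concentration.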

[12] = test system: C. albicans ATCC 10231; test: Drug-resistance study; format: cell-based; details: after 28 serial passages
Outline: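 Resistance development in C. albicans: the MIC of the test compound was first determined by the fungal broth microdilution method, then that determination was repeated continuously over 28 days.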

[13] = Cytotoxicity, CCK-8 assay; format: cell-based; details: human, HUVECs (human umbilical vein endothelial cells)
[14] = Cytotoxicity, CCK-8 assay; format: cell-based; details: human, Caco-2
[15] = test system: rabbit red blood cells; test: Hemolysis assay; format: cell-based
Outline: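 Rabbit erythrocytes (4% v/v in PBS) were mixed 1:1 with test compound in PBS, giving final concentrations of 2–256 μg mL−1, and incubated for 1 h at 37 °C. Samples were centrifuged at 1000g for 5 min and supernatant A490 was read. Controls were 1% Triton X-100 and PBS. Hemolysis (%) = [(sample − PBS)/(Triton − PBS)] × 100, in triplicate.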

[16] = test system: C. albicans ATCC 10231; test: SYTOX Green membrane integrity assay; format: cell-based; details: 4 × MIC; over 20 min
Outline: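 Overnight C. albicans was washed three times in PBS and set to OD600 0.2 in PBS. Cells were loaded with 0.3 μM SYTOX Green in the dark. Once the signal plateaued, test compound in PBS/DMF (final DMF 0.5%) was added. Fluorescence (ex 504 nm, em 523 nm) was monitored continuously for 1–2 h.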

[17] = Calcein leakage assay; details: liposomes mimicking fungal membranes
Outline: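 Large unilamellar vesicles of DOPC/DOPE/PI (2:1:1) with 15 wt% ergosterol were made by film hydration in 80 mM calcein, 50 mM HEPES, 100 mM NaCl, 0.3 mM EDTA, pH 7.4. They were freeze–thawed 10×, extruded through 100 nm filters, gel-filtered, and quantified by total phosphorus. Test compound was added in HEPES buffer with 5% DMF. Read at ex 490/em 520 nm; % leakage = (Ft−Fmin)/(Fmax−Fmin)×100, with Fmax from 1% Triton X-100.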

[18] = test system: C. albicans ATCC 10231 biofilm; test: Inhibition of biofilm formation; format: cell-based; details: in vitro
Outline: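 Exponential-phase fungi at 1 × 10^6 CFU mL−1 in RPMI 1640 were allowed to adhere for 1.5 h at 37 °C, then washed twice with PBS. Fresh RPMI containing graded concentrations of test compound was added for 24 h at 37 °C in the dark. Adherent cells were stained for 3 h at 37 °C and OD was read. Results are given as % inhibition of formation.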

[19] = test system: C. albicans ATCC 10231 biofilm; test: Biofilm eradication; format: cell-based; details: in vitro
Outline: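 Overnight C. albicans was adjusted to 1 × 10^6–10^7 CFU mL−1 and grown statically for 24 h at 37 °C to give mature biofilms. After two PBS rinses, biofilms were treated with test compound in fresh medium for 24 h at 37 °C; amphotericin B was the positive control and medium alone the negative control. Staining used 0.1% crystal violet for 15 min, then 95% ethanol solubilisation and OD590. Eradication (%) = [1 − OD_test/OD_negative] × 100.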

[20] = target: T1, CYP24A1 (Homo sapiens, UniProt Q07973); test: CYP24-inhibition assay; format: biochemical
T1 sequence (Q07973 36-514): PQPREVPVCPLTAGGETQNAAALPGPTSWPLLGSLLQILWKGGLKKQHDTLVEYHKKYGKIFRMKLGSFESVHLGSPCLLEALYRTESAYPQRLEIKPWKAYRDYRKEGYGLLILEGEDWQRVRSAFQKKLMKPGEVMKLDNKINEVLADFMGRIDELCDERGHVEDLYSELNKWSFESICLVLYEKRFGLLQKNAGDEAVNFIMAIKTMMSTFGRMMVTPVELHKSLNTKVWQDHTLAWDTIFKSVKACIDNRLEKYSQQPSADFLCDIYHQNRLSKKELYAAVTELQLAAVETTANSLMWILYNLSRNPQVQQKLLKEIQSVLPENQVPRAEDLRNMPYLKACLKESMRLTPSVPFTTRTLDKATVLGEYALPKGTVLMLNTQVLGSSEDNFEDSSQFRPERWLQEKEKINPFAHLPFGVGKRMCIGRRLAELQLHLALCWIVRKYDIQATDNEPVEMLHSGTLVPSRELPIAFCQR
Outline: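 Reconstituted system: 5 nM CYP24, 0.5 μM adrenodoxin and 0.05 μM adrenodoxin reductase in 100 mM Tris–HCl pH 7.4 with 1 mM EDTA. Test compound (50–200 μM) was preincubated for 15 min at room temperature. 5 μM 1,25-D3 and 1 mM NADPH were then added for 10 min at 37 °C. The reaction was stopped with 4 volumes of chloroform/methanol 3:1, and conversion was measured by C18 HPLC with UV detection at 265 nm.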

[21] = test system: metabolic clearance of 1,25(OH)2D3 in HEK293T cells; test: Retention of 1,25; format: cell-based; details: 10^−7 M compound; after 24 h; LC-MS/MS

C=C1/C(=C\C=C2/CCC[C@]3(C)[C@@H]([C@H](C)CCCC(C)(C)O)CC[C@@H]23)C[C@@H](O)C[C@@H]1O [1,25(OH)2D3, 1,25-dihydroxyvitamin D3, reference compound]
CYP24A1 mRNA levels, 1,25(OH)2D3 alone ([1]; 10^−9 M, 24 h, HEK293T cells): significantly increased

Cc1ccc(C=Nc2nc[nH]n2)c(O)c1 [3a, 2-{[(1H-1,2,4-Triazol-3-yl)imino]methyl}-5-methylphenol]
MIC [2]: 64 mg/L (≈ 316 µM)
MIC [3]: 128 mg/L (≈ 633 µM)

O=[N+]([O-])c1ccc(C=Nc2nc[nH]n2)c(O)c1 [3b, 2-{[(1H-1,2,4-Triazol-3-yl)imino]methyl}-5-nitrophenol]
MIC [2]: 64 mg/L (≈ 274 µM)
MIC [3]: 64 mg/L (≈ 274 µM)

Oc1ccc(O)c(C=Nc2ncn[nH]2)c1 [3c, 2-{[(1H-1,2,4-Triazol-5-yl)imino]methyl}benzene-1,4-diol]
MIC [2]: 16 mg/L (≈ 78.4 µM)
MIC [3]: 16 mg/L (≈ 78.4 µM)
Interaction against varied fungal strains: C. albicans ATCC 90028 [4]: 16
Interaction against varied fungal strains: C. albicans ATCC 24433 [5]: 16
Interaction against varied fungal strains: F. solani 52628 [6]: 32
Interaction against varied fungal strains: F. solani 46492 [7]: 32
Interaction against varied fungal strains: A. brasiliensis TCC 16404 [8]: 32
Interaction against varied fungal strains: FO MYA 3461 [9]: 32
MIC [10]: 16 mg/L (≈ 78.4 µM)
Time–kill: growth of C. albicans ATCC 10231 [11]: complete inhibition
Increase of MIC value in resistance development [12]: no more than 8 fold
viability at 24 h, 64 μg mL^−1 [13]: > 95%
viability at 24 h, 128 μg mL^−1 [13]: > 80%
viability at 24 h, 64 μg mL^−1 [14]: > 95%
viability at 24 h, 128 μg mL^−1 [14]: > 80%
Hemolysis of rabbit red blood cells ([15]; 16–128 μg mL^−1, 37 °C, 1 h): no significant hemolysis
Half hemolytic concentration (HC50) ([15]; rabbit red blood cells): > 256 µg/mL
SYTOX Green fluorescence (membrane integrity) [16]: gradual increase in fluorescence
Calcein leakage from LUVs [17]: induced leakage of the contents in a dose-dependent manner
Inhibition of C. albicans biofilm formation [18]: effectively inhibited
Disruption of pre-formed mature biofilms [19]: significantly disrupted
IC50 [20]: 202 µM
inhibition at 100 µM ([20]; read-out: Inhibition of CYP24A1): 32%
CYP24A1 mRNA expression, co-treatment with 1,25(OH)2D3 ([1]; 3c 10^−10 M + 1,25(OH)2D3 10^−9 M, 24 h, relative to 1,25(OH)2D3 alone): markedly enhanced
CYP24A1 mRNA expression, compound alone ([1]; 10^−7 M, HEK293T cells, versus solvent control): did not affect; also recorded: did not alter
Up-regulation of CYP24A1 mRNA levels when combined with 1,25(OH)2D3 ([1]; cellular models, combined with 1,25(OH)2D3): approximately twofold
Average concentration of 1,25(OH)2D3 remaining in HEK293T cell culture [21]: 495 pM

Oc1ccc(Cl)cc1C=Nc1ncn[nH]1 [3d, 2-{[(1H-1,2,4-Triazol-5-yl)imino]methyl}-4-chlorophenol]
MIC [2]: 128 mg/L (≈ 575 µM)
MIC [3]: 128 mg/L (≈ 575 µM)

CS(=O)(=O)c1ccc(C=Nc2ncn[nH]2)cc1 [3e, 1-[4-(Methylsulfonyl)phenyl]-N-(1H-1,2,4-triazol-5-yl)methanimine]
MIC [2]: 128 mg/L (≈ 511 µM)
MIC [3]: 128 mg/L (≈ 511 µM)

C(=Nc1ncn[nH]1)c1ccc(-c2ccccc2)cc1 [3f, 1-[(1,1′-Biphenyl)-4-yl]-N-(1H-1,2,4-triazol-5-yl)methanimine]
MIC [2]: 128 mg/L (≈ 516 µM)
MIC [3]: 128 mg/L (≈ 516 µM)
